According to ChEMBL document CHEMBL4665625, “New pyrido[3,4-g]quinazoline derivatives as CLK1 and DYRK1A inhibitors: synthesis, biological evaluation and binding mode analysis” (Eur J Med Chem, 2019):

Key:
[1] = molecular target: T1, Glycogen synthase kinase-3 (Sus scrofa) (UniProt B2LUN4+I6LNT8); experiment: Inhibition of porcine brain GSK-3alpha/beta assessed as residual activity at 1 uM using YRRAAVPPSPSLSRHSSPHQSpEDEEE as substrate in presence of [gamma-33P]ATP relative to control; format: tissue-based; conditions: Sus scrofa domesticus
Method in brief: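 Affinity-purified porcine brain GSK-3α/β with 0.01 µg/µl GS-1 peptide (phosphoserine-primed) as substrate and 15 µM [γ-33P]ATP. Buffer was 25 mM Tris-HCl pH 7.5, 10 mM MgCl2, 1 mM EGTA, 1 mM DTT, 50 µg/ml heparin and 0.15 mg/ml BSA. Radioactive incorporation was compared with DMSO-dilution controls, in triplicate.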

[2] = organism: Sus scrofa domesticus; experiment: Inhibition of porcine brain CK1delta/epsilon assessed as residual activity at 1 uM using RRKHAAIGSpAYSITA as substrate in presence of [gamma-33P]ATP relative to control; format: tissue-based
[3] = molecular target: T1, Glycogen synthase kinase-3 (Sus scrofa); experiment: Inhibition of porcine brain GSK-3alpha/beta assessed as residual activity at 10 uM using YRRAAVPPSPSLSRHSSPHQSpEDEEE as substrate in presence of [gamma-33P]ATP relative to control; format: tissue-based; conditions: Sus scrofa domesticus
[4] = molecular target: Dual specificity tyrosine-phosphorylation-regulated kinase 1A (Rattus norvegicus) (UniProt Q63470); experiment: Inhibition of rat DYRK1A kinase domain (1 to 499 residues) expressed in bacteria assessed as residual activity at 1 uM using KKISGRLSPIMTEQ as substrate in presence of [gamma-33P]ATP relative to control
Method in brief: (§1)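 Buffer: 10 mM MgCl2, 1 mM EGTA, 1 mM DTT, 25 mM Tris-HCl pH 7.5, 50 μg/ml heparin, 0.15 mg/ml BSA.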

[5] = molecular target: T2, Cyclin-dependent kinase 5/CDK5 activator 1 (Homo sapiens) (UniProt Q00535+Q15078); experiment: Inhibition of recombinant human CDK5/p25 expressed in bacteria assessed as residual activity at 1 uM using histone H1 as substrate in presence of [gamma-33P]ATP relative to control
T2 sequence (Q00535 whole entry): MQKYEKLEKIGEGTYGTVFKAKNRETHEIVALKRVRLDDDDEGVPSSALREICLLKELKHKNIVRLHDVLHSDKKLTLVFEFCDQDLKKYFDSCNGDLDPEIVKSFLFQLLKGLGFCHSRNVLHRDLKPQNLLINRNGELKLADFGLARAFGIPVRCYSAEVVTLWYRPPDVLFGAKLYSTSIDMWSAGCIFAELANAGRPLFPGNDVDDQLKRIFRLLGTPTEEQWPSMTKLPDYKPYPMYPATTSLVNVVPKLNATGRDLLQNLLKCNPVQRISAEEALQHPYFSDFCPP
T2 sequence (Q15078 99-307 partner limits assumed): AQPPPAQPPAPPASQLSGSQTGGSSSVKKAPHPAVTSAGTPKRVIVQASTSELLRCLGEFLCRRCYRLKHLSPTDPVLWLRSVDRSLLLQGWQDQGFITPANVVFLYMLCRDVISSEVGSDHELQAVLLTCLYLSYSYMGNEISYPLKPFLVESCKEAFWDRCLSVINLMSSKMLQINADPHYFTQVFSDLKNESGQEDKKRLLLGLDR
Method in brief: (§2)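 Human recombinant CDK5/p25 (bacterially expressed) assayed with 0.8 μg/μl histone H1 as substrate and 15 μM [γ-33P]ATP. Residual activity versus DMSO controls, triplicate.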

[6] = molecular target: Dual specificity protein kinase CLK1 (Mus musculus) (UniProt P22518); experiment: Inhibition of recombinant mouse CLK1 expressed in bacteria assessed as residual activity at 1 uM using GRSRSRSRSRSR as substrate in presence of [gamma-33P]ATP relative to control
Sequence of Dual specificity protein kinase CLK1 (Mus musculus) (P22518 whole entry, looked up, the tested form may be a part): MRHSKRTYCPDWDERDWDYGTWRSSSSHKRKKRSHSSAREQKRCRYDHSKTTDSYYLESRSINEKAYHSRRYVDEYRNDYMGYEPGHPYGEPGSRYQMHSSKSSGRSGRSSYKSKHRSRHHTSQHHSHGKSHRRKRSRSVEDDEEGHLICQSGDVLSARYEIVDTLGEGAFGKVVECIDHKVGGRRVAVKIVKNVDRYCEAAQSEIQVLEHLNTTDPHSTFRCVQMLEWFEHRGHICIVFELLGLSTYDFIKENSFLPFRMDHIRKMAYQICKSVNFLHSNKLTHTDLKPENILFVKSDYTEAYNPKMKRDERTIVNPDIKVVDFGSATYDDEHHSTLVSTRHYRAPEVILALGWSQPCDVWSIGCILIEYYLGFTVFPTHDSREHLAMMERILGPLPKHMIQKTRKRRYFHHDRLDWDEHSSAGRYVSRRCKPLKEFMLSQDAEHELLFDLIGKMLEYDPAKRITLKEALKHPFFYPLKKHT

[7] = molecular target: Dual specificity tyrosine-phosphorylation-regulated kinase 1A (Rattus norvegicus) (UniProt Q63470); experiment: Inhibition of rat DYRK1A kinase domain (1 to 499 residues) expressed in bacteria assessed as residual activity at 10 uM using KKISGRLSPIMTEQ as substrate in presence of [gamma-33P]ATP relative to control; method in brief: as §1
[8] = molecular target: Dual specificity protein kinase CLK1 (Mus musculus) (UniProt P22518); experiment: Inhibition of recombinant mouse CLK1 expressed in bacteria assessed as residual activity at 10 uM using GRSRSRSRSRSR as substrate in presence of [gamma-33P]ATP relative to control
[9] = organism: Sus scrofa domesticus; experiment: Inhibition of porcine brain CK1delta/epsilon assessed as residual activity at 10 uM using RRKHAAIGSpAYSITA as substrate in presence of [gamma-33P]ATP relative to control; format: tissue-based
[10] = molecular target: T2, Cyclin-dependent kinase 5/CDK5 activator 1 (Homo sapiens); experiment: Inhibition of recombinant human CDK5/p25 expressed in bacteria assessed as residual activity at 10 uM using histone H1 as substrate in presence of [gamma-33P]ATP relative to control; method in brief: as §2
[11] = Antiproliferative activity against hTERT-RPE1 cells assessed as cell viability at 2 uM after 48 hrs by CellTiter96 AQueous assay relative to control; format: cell-based, TERT-RPE1; conditions: human, read-out: Activity
Method in brief: (§3)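 Cells grown in McCoy's 5a (HCT116), DMEM (SH-SY5Y, MDA-MB231, U-2 OS) or DMEM:F12 (hTERT-RPE1), each with 10% fetal calf serum, 2 mM L-glutamine, penicillin/streptomycin. Exposed to compound at 2 μM for 48 h; viability read by CellTiter96 AQueous per manufacturer, as % of DMSO-treated cells. Triplicate, mean ± SD; staurosporine as positive control.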

[12] = system: U2OS; experiment: Antiproliferative activity against human U2OS cells assessed as cell viability at 2 uM after 48 hrs by CellTiter96 AQueous assay relative to control; format: functional; conditions: read-out: Activity; method in brief: as §3
[13] = system: MDA-MB-231; experiment: Antiproliferative activity against human MDA-MB-231 cells assessed as cell viability at 2 uM after 48 hrs by CellTiter96 AQueous assay relative to control; format: functional; conditions: read-out: Activity; method in brief: as §3
[14] = system: HCT-116; experiment: Antiproliferative activity against human HCT116 cells assessed as cell viability at 2 uM after 48 hrs by CellTiter96 AQueous assay relative to control; format: functional; conditions: read-out: Activity; method in brief: as §3
[15] = molecular target: Dual specificity protein kinase CLK1 (Mus musculus, UniProt P22518); experiment: Inhibition of recombinant mouse CLK1 expressed in bacteria using GRSRSRSRSRSR as substrate in presence of [gamma-33P]ATP
Sequence of Dual specificity protein kinase CLK1 (P22518 whole entry): as the sequence (P22518 whole entry, looked up, the tested form may be a part) above

[16] = system: SH-SY5Y; experiment: Antiproliferative activity against human SH-SY5Y cells assessed as cell viability at 2 uM after 48 hrs by CellTiter96 AQueous assay relative to control; format: functional; conditions: read-out: Activity; method in brief: as §3

SMILES | Activity [1] [%] | Activity [2] [%] | Activity [3] [%] | Activity [4] [%] | Activity [5] [%] | Activity [6] [%] | Activity [7] [%] | Activity [8] [%] | Activity [9] [%] | Activity [10] [%] | viability at 48 h, 2 µM [11] [%] | viability at 2 µM [12] [%] | viability at 2 µM [13] [%] | viability at 2 µM [14] [%] | IC50 [15] [nM] | viability at 2 µM [16] [%]
CCN(CC)CCCNc1ncc2cc3cnccc3c([N+](=O)[O-])c2n1 | 92 | 87 | 24 | 72 | 100 | 31 | 23 | 4 | 59 | 50 | – | – | – | – | – | –
CCN(CC)CCNc1ncc2cc3cnccc3c([N+](=O)[O-])c2n1 | 74 | 91 | 26 | 88 | 100 | 46 | 47 | 8 | 78 | 79 | – | – | – | – | – | –
Nc1c2ccncc2cc2cnc(NCCN3CCCC3)nc12 | 62 | 90 | 29 | 54 | 100 | 33 | 7 | 4 | 61 | 51 | – | – | – | – | – | –
CNc1ncc2cc3cnccc3c([N+](=O)[O-])c2n1 | 70 | 98 | 51 | 39 | 73 | 5 | 13 | 2 | 45 | 38 | 36 | 19.5 | 41 | 22 | 18 | 52
CN[C@@H]1C[C@H]2O[C@@](C)([C@@H]1OC)n1c3ccccc3c3c4c(c5c6ccccc6n2c5c31)C(=O)NC4 [STAUROSPORINE] | – | – | – | – | – | – | – | – | – | – | 9.1 | 0.4 | 3.9 | 27 | – | 9.4
O=[N+]([O-])c1c2ccncc2cc2cnc(NCCN3CCCC3)nc12 | 81 | 92 | 33 | 83 | 100 | 27 | 29 | 7 | 73 | 83 | – | – | – | – | – | –
Nc1ncc2cc3cnccc3c(N)c2n1 | – | – | – | – | – | – | – | – | – | – | 0.2 | 0.4 | 43.4 | 1.3 | – | 0.9
CN(C)CCNc1ncc2cc3cnccc3c([N+](=O)[O-])c2n1 | 70 | 100 | 21 | 89 | 100 | 22 | 17 | 5 | 36 | 52 | 29.2 | 3.3 | 9.4 | 13.3 | 62 | 42.7
CN1CCN(CCNc2ncc3cc4cnccc4c([N+](=O)[O-])c3n2)CC1 | 69 | 63 | 22 | 32 | 84 | 32 | 6 | 0 | 38 | 77 | – | – | – | – | – | –
CN1CCN(CCCNc2ncc3cc4cnccc4c([N+](=O)[O-])c3n2)CC1 | 59 | 92 | 2 | 54 | 100 | 22 | 3 | 8 | 32 | 48 | 25.8 | 2.5 | 11.7 | 9.7 | 133 | 36
O=[N+]([O-])c1c2ccncc2cc2cnc(NCCCN3CCCC3)nc12 | 78 | 100 | 24 | 87 | 100 | 37 | 6 | 5 | 37 | 50 | – | – | – | – | – | –
O=[N+]([O-])c1c2ccncc2cc2cnc(NCCCN3CCCCC3)nc12 | 76 | 100 | 24 | 56 | 100 | 16 | 6 | 7 | 34 | 53 | – | – | – | – | 125 | –
CN(C)CCCNc1ncc2cc3cnccc3c([N+](=O)[O-])c2n1 | 80 | 86 | 24 | 84 | 100 | 27 | 31 | 3 | 59 | 64 | – | – | – | – | – | –
CN(C)CCNc1ncc2cc3cnccc3c(N)c2n1 | 58 | 78 | 48 | 60 | 96 | 51 | 32 | 21 | 82 | 86 | – | – | – | – | – | –
Nc1c2ccncc2cc2cnc(NCCN3CCCCC3)nc12 | 43 | 74 | 24 | 37 | 95 | 44 | 16 | 11 | 52 | 76 | – | – | – | – | – | –
O=[N+]([O-])c1c2ccncc2cc2cnc(NCCN3CCOCC3)nc12 | 88 | 93 | 43 | 73 | 100 | 36 | 20 | 5 | 75 | 69 | – | – | – | – | – | –
O=[N+]([O-])c1c2ccncc2cc2cnc(-c3ccccc3)nc12 | 100 | 100 | 100 | 100 | 100 | 71 | 38 | 17 | 57 | 62 | – | – | – | – | – | –
Nc1c2ccncc2cc2cnc(NCCCN3CCCCC3)nc12 | 51 | 76 | 30 | 26 | 100 | 30 | 4 | 4 | 48 | 62 | – | – | – | – | – | –
Nc1c2ccncc2cc2cnc(-c3ccccc3)nc12 | 85 | 62 | 40 | 80 | 92 | 68 | 41 | 32 | 51 | 65 | – | – | – | – | – | –
O=[N+]([O-])c1c2ccncc2cc2cnc(NCCN3CCCCC3)nc12 | 39 | 81 | 1 | 52 | 96 | 42 | 26 | 1 | 37 | 85 | – | – | – | – | – | –
CCN(CC)CCNc1ncc2cc3cnccc3c(N)c2n1 | 73 | 91 | 34 | 49 | 97 | 31 | 6 | 3 | 60 | 40 | – | – | – | – | – | –
